{"source": "ChEMBL document CHEMBL1145079", "about": "“Receptor-mediated targeting of a photosensitizer by its conjugation to gonadotropin-releasing hormone analogues” (J Med Chem, 2003)", "format_in_all_cases": "functional", "key": {"[1]": {"system": "Rattus norvegicus", "test": "Serum LH releasing potency in vivo after intraperitoneal administration in rats at 6 h", "outline": "(§1)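 Blood was drawn by cardiac puncture under light ether anaesthesia at each time point. Serum LH was measured by double-antibody RIA against the LH-RP-3 reference, with three dilutions per serum. Values are mean ± SEM of five rats per group; the experiment was repeated twice more.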"}, "[2]": {"system": "Rattus norvegicus", "test": "Serum LH releasing potency in vivo after intraperitoneal administration in rats at 10 h", "outline": "as §1"}, "[3]": {"system": "Rattus norvegicus", "test": "Serum LH releasing potency in vivo after intraperitoneal administration in rats at 24 h", "outline": "as §1"}, "[4]": {"system": "Rattus norvegicus", "test": "Serum LH releasing potency in vivo after intraperitoneal administration in rats at 3 h", "outline": "as §1"}, "[5]": {"system": "Rattus norvegicus", "test": "Serum LH releasing potency in vivo after intraperitoneal administration in rats at 0 h", "outline": "as §1"}, "[6]": {"system": "Rattus norvegicus", "test": "Serum LH releasing potency in vivo after intraperitoneal administration in rats at 1.5 h", "outline": "as §1"}, "[7]": {"species": "Rattus norvegicus", "test": "LH releasing activity in rat", "outline": "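Fifteen-week-old female Wistar-derived rats (220–250 g), given 2 nmol/rat ip in 0.5 mL PBS. Blood drawn by cardiac puncture under light ether anesthesia at set times (1.5–24 h). Serum LH measured by double-antibody RIA at three dilutions per sample. Five rats per group; mean ± SEM.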"}}, "data": [{"smiles": "CC(C)C[C@H](NC(=O)[C@H](CCCCN)NC(=O)[C@H](Cc1ccc(O)cc1)NC(=O)[C@H](CO)NC(=O)[C@H](Cc1c[nH]c2ccccc12)NC(=O)[C@H](Cc1c[nH]cn1)NC(=O)[C@@H]1CCC(=O)N1)C(=O)N[C@@H](CCCN=C(N)N)C(=O)N1CCC[C@H]1C(=O)NCC(N)=O", "values": [{"measurement": "Activity", "setting": "[1]", "result": 2.94, "unit": "ng/mL"}, {"measurement": "Activity", "setting": "[2]", "result": 1.12, "unit": "ng/mL"}, {"measurement": "Activity", "setting": "[3]", "result": 0.34, "unit": "ng/mL"}, {"measurement": "Activity", "setting": "[4]", "result": 21.92, "unit": "ng/mL"}, {"measurement": "Activity", "setting": "[5]", "result": 0.53, "unit": "ng/mL"}, {"measurement": "Activity", "setting": "[6]", "result": 72.5, "unit": "ng/mL"}]}, {"smiles": "C=CC1=C(C)c2cc3[nH]c(cc4nc(cc5[nH]c(cc1n2)c(C)c5CCC(=O)O)C(CCC(=O)NCCCC[C@@H](NC(=O)[C@H](Cc1ccc(O)cc1)NC(=O)[C@H](CO)NC(=O)[C@@H](Cc1c[nH]c2ccccc12)NC(=O)[C@@H](Cc1ccccc1)NC(=O)[C@H]1CCC(=O)N1)C(=O)N[C@@H](CC(C)C)C(=O)N[C@@H](CCCN=C(N)N)C(=O)N1CCC[C@H]1C(=O)NCC(N)=O)=C4C)c(C)c3C=C", "values": [{"measurement": "ED50", "setting": "[7]", "result": 1.8, "unit": "µM"}]}, {"smiles": "C=CC1=C(C)c2cc3[nH]c(cc4nc(cc5[nH]c(cc1n2)c(C)c5CCC(=O)O)C(CCC(=O)NCCCC[C@@H](NC(=O)[C@H](Cc1ccc(O)cc1)NC(=O)[C@H](CO)NC(=O)[C@H](Cc1c[nH]c2ccccc12)NC(=O)[C@H](Cc1c[nH]cn1)NC(=O)[C@@H]1CCC(=O)N1)C(=O)N[C@@H](CC(C)C)C(=O)N[C@@H](CCCN=C(N)N)C(=O)N1CCC[C@H]1C(=O)NCC(N)=O)=C4C)c(C)c3C=C", "values": [{"measurement": "Activity", "setting": "[1]", "result": 8.1, "unit": "ng/mL"}, {"measurement": "Activity", "setting": "[2]", "result": 2.9, "unit": "ng/mL"}, {"measurement": "Activity", "setting": "[3]", "result": 0.88, "unit": "ng/mL"}, {"measurement": "Activity", "setting": "[4]", "result": 11.57, "unit": "ng/mL"}, {"measurement": "Activity", "setting": "[5]", "result": 0.53, "unit": "ng/mL"}, {"measurement": "Activity", "setting": "[6]", "result": 10.64, "unit": "ng/mL"}]}]}
